# PMC3121894 (Journal of molecular biology, 2011)
# Where two headings read alike, the source gives them in different places. Where a SMILES comes first, the peptide text is derived from it. The star is where a group is joined. 5FAM = O=C1OC2(c3ccc(O)cc3Oc3cc(O)ccc32)c2ccc(C(=O)*)cc21
# Key:
# SRPK1(ΔS) [1] = assay: Steady-state kinetic phosphorylation assay, SRPK1; type: biochemical; settings: for Km: substrate SRSF1, pH 7.4, 23° C
# How it was run: (§1)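 His6-tagged kinase (full length, N-terminal deletion, or SID deletion with RRQ linker) from E. coli BL21(DE3), Ni-purified; refolded His6-SRSF1 substrate. Reaction: 50 mM MOPS pH 7.4, 10 mM Mg2+, 1 mg/mL BSA, 23 °C, started with 100 μM 32P-ATP (600-1000 cpm/pmol). Quenched in SDS loading buffer; bands excised and counted. Initial velocities vs total SRSF1 or ATP fit to Michaelis-Menten; kcat = Vmax/total enzyme.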
# SRPK1(ΔN) [2] = assay: Steady-state kinetic phosphorylation assay, SRPK1; type: biochemical; settings: for Km: substrate SRSF1, pH 7.4, 23° C
# How it was run: as §1
# SRPK1 [3] = target: T1, SRPK1 (Homo sapiens, UniProt Q96SB4); assay: Steady-state kinetic phosphorylation assay, SRPK1; type: biochemical
# T1 sequence (Q96SB4 whole entry, species assumed): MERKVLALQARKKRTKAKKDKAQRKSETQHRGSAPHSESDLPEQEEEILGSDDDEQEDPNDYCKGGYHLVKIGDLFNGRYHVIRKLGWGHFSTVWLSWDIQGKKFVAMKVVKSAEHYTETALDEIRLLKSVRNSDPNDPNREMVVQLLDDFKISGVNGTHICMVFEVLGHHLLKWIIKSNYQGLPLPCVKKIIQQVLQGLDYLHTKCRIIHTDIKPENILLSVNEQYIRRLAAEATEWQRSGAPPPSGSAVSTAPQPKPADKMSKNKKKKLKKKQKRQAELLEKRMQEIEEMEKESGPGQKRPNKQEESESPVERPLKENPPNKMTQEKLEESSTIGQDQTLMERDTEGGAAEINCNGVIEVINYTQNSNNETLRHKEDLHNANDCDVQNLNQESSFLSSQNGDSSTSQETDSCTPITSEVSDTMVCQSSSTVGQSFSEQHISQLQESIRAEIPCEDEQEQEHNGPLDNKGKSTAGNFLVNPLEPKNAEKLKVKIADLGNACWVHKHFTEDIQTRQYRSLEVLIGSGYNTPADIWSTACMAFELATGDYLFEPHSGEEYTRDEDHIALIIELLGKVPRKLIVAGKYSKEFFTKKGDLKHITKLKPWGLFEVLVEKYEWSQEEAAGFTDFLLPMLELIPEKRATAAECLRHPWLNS
# How it was run: as §1
# SRPK1 [4] = target: T1, SRPK1; assay: Fluorescent Arg-Ser peptide binding, SRPK1; settings: for fluorescence emission change: addition of SRPK1 (25, 50, 75 nM) to 10 nM peptide
# SRPK1(ΔN) [5] = assay: Fluorescent Arg-Ser peptide binding, SRPK1; settings: removal of the N-terminus; both peptides
# SRPK1 [6] = target: T1, SRPK1; type: biochemical; settings: steady-state kinetic studies; data not shown
# [7] = target: SRPK1(ΔS), SRPK1 lacking the spacer insert domain (SID); assay: kinetic competition assay
# [8] = target: SRPK1 (SR-specific protein kinase 1), full-length wild type (UniProt Q96SB4); assay: kinetic competition assay
# Sequence of SRPK1 (SR-specific protein kinase 1), full-length wild type (Q96SB4 whole entry): as the sequence (Q96SB4 whole entry, species assumed) above
# [9] = target: SRPK1(ΔN), SRPK1 lacking the full-length N-terminus; assay: kinetic competition assay
# Sequence of SRPK1(ΔN), SRPK1 lacking the full-length N-terminus (Q96SB4 71-655, stated change not applied): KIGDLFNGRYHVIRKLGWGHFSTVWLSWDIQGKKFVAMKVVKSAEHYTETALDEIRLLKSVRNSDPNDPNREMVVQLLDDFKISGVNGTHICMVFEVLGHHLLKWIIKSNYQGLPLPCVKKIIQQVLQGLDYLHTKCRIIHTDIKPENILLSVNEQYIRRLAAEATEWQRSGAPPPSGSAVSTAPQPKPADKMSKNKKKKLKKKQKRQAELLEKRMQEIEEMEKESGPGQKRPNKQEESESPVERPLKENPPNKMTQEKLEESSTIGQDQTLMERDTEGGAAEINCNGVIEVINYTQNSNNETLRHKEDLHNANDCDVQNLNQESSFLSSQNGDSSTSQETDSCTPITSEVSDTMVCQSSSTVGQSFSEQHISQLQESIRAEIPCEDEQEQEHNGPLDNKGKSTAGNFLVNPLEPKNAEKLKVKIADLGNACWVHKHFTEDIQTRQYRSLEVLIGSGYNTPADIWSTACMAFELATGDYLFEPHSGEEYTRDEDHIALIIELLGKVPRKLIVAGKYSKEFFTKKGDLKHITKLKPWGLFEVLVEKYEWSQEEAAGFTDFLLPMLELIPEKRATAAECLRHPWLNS
# SRPK1(ΔS) [10] = assay: Single turnover phosphorylation, SRPK1; type: biochemical
# SRPK1(ΔN) [11] = assay: Competition assay; type: biochemical; settings: removal of the N-terminus; wt-SRSF1
# Target sequence in this assay (Q96SB4 76-655 limits assumed, stated change not applied): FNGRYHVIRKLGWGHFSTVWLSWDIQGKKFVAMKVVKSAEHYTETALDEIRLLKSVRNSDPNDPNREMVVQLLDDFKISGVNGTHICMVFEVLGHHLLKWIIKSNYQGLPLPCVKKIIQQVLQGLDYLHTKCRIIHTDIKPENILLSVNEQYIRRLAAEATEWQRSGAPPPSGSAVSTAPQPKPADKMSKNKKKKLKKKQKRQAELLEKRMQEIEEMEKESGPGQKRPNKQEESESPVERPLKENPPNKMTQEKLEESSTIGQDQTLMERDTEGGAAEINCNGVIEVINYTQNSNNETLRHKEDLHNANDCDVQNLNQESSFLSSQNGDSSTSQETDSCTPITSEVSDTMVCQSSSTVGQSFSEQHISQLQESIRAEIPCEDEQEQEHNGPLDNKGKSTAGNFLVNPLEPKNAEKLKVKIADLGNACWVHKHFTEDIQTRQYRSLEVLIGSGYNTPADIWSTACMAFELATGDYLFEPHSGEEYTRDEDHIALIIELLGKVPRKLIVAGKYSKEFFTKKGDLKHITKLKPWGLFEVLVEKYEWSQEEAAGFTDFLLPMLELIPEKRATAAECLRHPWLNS
# SRPK1(ΔS) [12] = assay: Competition assay; type: biochemical; settings: removal of the SID
# SRPK1 [13] = target: T1, SRPK1; settings: cited from earlier work
# SRPK1 [14] = target: T1, SRPK1; assay: Single turnover phosphorylation, SRPK1; type: biochemical
# SRPK1 [15] = target: T1, SRPK1; settings: SRPK1 complex with SRSF1; ref [15]; [18]; cited from earlier work
# [16] = SRPK1 2 μM, SRSF1 100 nM, ^32P-ATP start, double exponential fit
# [17] = SRPK1 2 μM, SRSF1 100 nM, double exponential fit
# [18] = wild-type kinase, single turnover
compound,measurement,setting,value
"Nc1ncnc2c1ncn2[C@@H]1O[C@H](COP(=O)(O)OP(=O)(O)OP(=O)(O)O)[C@@H](O)[C@H]1O [ATP, reference compound]","increase of Km,ATP",SRPK1(ΔS) [1]; SID deletion versus SRPK1,2-5 fold
same,Km,"SRPK1(ΔS) [1]; read-out: Km,ATP (Km for ATP), SRPK1(ΔS)",28 ± 7 µM
same,"increase of Km,ATP",SRPK1(ΔN) [2]; N-terminal deletion versus SRPK1,2-5 fold
same,Km,"SRPK1(ΔN) [2]; read-out: Km,ATP (Km for ATP), SRPK1(ΔN)",9 ± 2 µM
same,Km,"SRPK1 [3]; read-out: Km,ATP (Km for ATP), substrate SRSF1, pH 7.4, 23° C",5 ± 0.5 µM
N=C(N)NCCC[C@H](NC(=O)c1ccc2c(c1)C(=O)OC21c2ccc(O)cc2Oc2cc(O)ccc21)C(=O)N[C@@H](CO)C(=O)N[C@@H](CCCNC(=N)N)C(=O)N[C@@H](CO)C(=O)N[C@@H](CCCNC(=N)N)C(=O)N[C@@H](CO)C(=O)N[C@@H](CCCNC(=N)N)C(=O)N[C@@H](CO)C(=O)N[C@@H](CCCNC(=N)N)C(=O)N[C@@H](CO)C(=O)N[C@@H](CCCNC(=N)N)C(=O)N[C@@H](CO)C(=O)N[C@@H](CCCNC(=N)N)C(=O)N[C@@H](CO)C(=O)N[C@@H](CCCNC(=N)N)C(=O)N[C@@H](CO)C(=O)O [Fl-(RS)8] (5FAM-RSRSRSRSRSRSRSRS-OH; N-terminus and C-terminus assumed),fluorescence emission change,SRPK1 [4],increases in the fluorescence emission spectra
N=C(N)NCCC[C@H](NC(=O)c1ccc2c(c1)C(=O)OC21c2ccc(O)cc2Oc2cc(O)ccc21)C(=O)N[C@@H](CO)C(=O)N[C@@H](CCCNC(=N)N)C(=O)N[C@@H](CO)C(=O)N[C@@H](CCCNC(=N)N)C(=O)N[C@@H](CO)C(=O)N[C@@H](CCCNC(=N)N)C(=O)N[C@@H](CO)C(=O)N[C@@H](CCCNC(=N)N)C(=O)N[C@@H](CO)C(=O)N[C@@H](CCCNC(=N)N)C(=O)N[C@@H](CO)C(=O)N[C@@H](CCCNC(=N)N)C(=O)N[C@@H](CO)C(=O)N[C@@H](CCCNC(=N)N)C(=O)N[C@@H](CO)C(=O)N[C@@H](CCCNC(=N)N)C(=O)N[C@@H](CO)C(=O)N[C@@H](CCCNC(=N)N)C(=O)N[C@@H](CO)C(=O)N[C@@H](CCCNC(=N)N)C(=O)N[C@@H](CO)C(=O)N[C@@H](CCCNC(=N)N)C(=O)N[C@@H](CO)C(=O)N[C@@H](CCCNC(=N)N)C(=O)N[C@@H](CO)C(=O)N[C@@H](CCCNC(=N)N)C(=O)N[C@@H](CO)C(=O)N[C@@H](CCCNC(=N)N)C(=O)N[C@@H](CO)C(=O)N[C@@H](CCCNC(=N)N)C(=O)N[C@@H](CO)C(=O)O [Fl-(RS)16] (5FAM-RSRSRSRSRSRSRSRSRSRSRSRSRSRSRSRS-OH; N-terminus and C-terminus assumed),reduction of peptide binding affinity,SRPK1(ΔN) [5],about 15 fold
same,inhibition of SRSF1 phosphorylation,SRPK1 [6],competitively inhibits SRSF1 phosphorylation
same,fluorescence emission change,SRPK1 [4],increases in the fluorescence emission spectra
same,affinity of 32-residue peptide compared to the 16-residue peptide,"SRPK1 [4]; in all cases (SRPK1, SRPK1(ΔN), SRPK1(ΔS))",either equivalent or a 2-fold greater affinity
RS domain of SRSF1 (domain or fragment),Ki,[7],140 nM
same,Ki,[8],150 nM
same,Ki,[9],830 nM
"SRSF1: human alternative splicing factor or ASF/SF2; prototype SR protein, SRPK1 substrate",extent of phosphorylation,SRPK1(ΔS) [10],approx 13 sites
same,decrease of SR protein binding affinity (KI),SRPK1(ΔN) [11],2-3 fold
same,"effect of insert (SID) on Km,SR",SRPK1(ΔS) [1]; SRPK1(ΔS) versus SRPK1,no effect
same,lowering of turnover (kcat),SRPK1(ΔS) [1]; SRPK1(ΔS) versus SRPK1,about 5 fold
same,kcat,"SRPK1(ΔS) [1]; SRPK1(ΔS), 50 mM MOPS pH 7.4, 10 mM Mg^2+, 1 mg/mL BSA, ^32P-ATP, 23° C, Michaelis-Menten fit",0.0733 ± 0.0067 s⁻¹
same,"enhancement of catalysis by insert (kcat/Km,SR)",SRPK1(ΔS) [1]; SRPK1 versus SRPK1(ΔS),about 5 fold
same,Km,"SRPK1(ΔS) [1]; read-out: Km,SR (Km for SRSF1), SRPK1(ΔS)",0.12 ± 0.02 µM
same,"increase of Km,SR",SRPK1(ΔN) [2]; SRPK1(ΔN) versus SRPK1,3 fold
same,lowering of turnover (kcat),SRPK1(ΔN) [2]; SRPK1(ΔN) versus SRPK1,about 5 fold
same,kcat,"SRPK1(ΔN) [2]; SRPK1(ΔN), 50 mM MOPS pH 7.4, 10 mM Mg^2+, 1 mg/mL BSA, ^32P-ATP, 23° C, Michaelis-Menten fit",0.108 ± 0.015 s⁻¹
same,"enhancement of catalysis by N-terminus (kcat/Km,SR)",SRPK1(ΔN) [2]; SRPK1 versus SRPK1(ΔN),about 20 fold
same,Km,"SRPK1(ΔN) [2]; read-out: Km,SR (Km for SRSF1), SRPK1(ΔN)",0.63 ± 0.07 µM
same,effect of SID removal on KI / binding affinity,SRPK1(ΔS) [12],no effect
same,serines rapidly phosphorylated in RS1,"SRPK1 [13]; SRSF1, SRPK1, strict C-to-N-terminal direction, ref [7], [10]",10-12 serines
same,additional serines slowly modified in RS2,"SRPK1 [13]; SRSF1, SRPK1, shown previously, ref none printed in this sentence",about 3 serines
same,"rate constant, fast phase",SRPK1 [14]; [16],6 min⁻¹
same,"rate constant, slow phase",SRPK1 [14]; [16],0.2 min⁻¹
same,"amplitude, fast phase",SRPK1 [14]; [17],12 sites
same,"amplitude, slow phase",SRPK1 [14]; [17],3 sites
same,extent of phosphorylation,"SRPK1 [14]; SRPK1, single turnover",approx. 15 sites
same,time to completion of fast phase,SRPK1 [14]; [18],1 to 2 min
same,time to completion of slower phase,SRPK1 [14]; [18],20 to 30 min
same,Kd,SRPK1 [15],20 to 50 nM
same,kcat,"SRPK1 [3]; 50 mM MOPS pH 7.4, 10 mM Mg^2+, 1 mg/mL BSA, ^32P-ATP, 23° C, Michaelis-Menten fit",0.5 ± 0.033 s⁻¹
same,Km,"SRPK1 [3]; read-out: Km,SR (Km for SRSF1), substrate SRSF1, pH 7.4, 23° C",0.12 ± 0.02 µM
